Test results reported in ChEMBL document CHEMBL4052826, “Design and Synthesis of Novel Reactive Oxygen Species Inducers for the Treatment of Pancreatic Ductal Adenocarcinoma” (J Med Chem, 2018).
Activity calls are given as the source filed them. The calls are words filed in the database; no cut-off is given here.

Key:
MIA PaCa-2 [1] = test: Cytotoxicity against human MIAPaCa2 cells assessed as decrease in cell proliferation after 72 hrs by MTT assay; type: functional, cell-based; conditions: MIA PaCa-2, 72 h
How it was run: (§1)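 MTT assay. Cells (3000–8000/well) attached overnight in RPMI1640 with 10% FBS; the GR line was kept with 200 nM gemcitabine. Serial dilutions (30 nM–10 μM for most lines) were applied for 72 h. MTT was added at a final 300 μg/mL for 3 h at 37°C, formazan was dissolved in DMSO and A570 read. Inhibition = (1 − OD treated/OD control) × 100. IC50 given as mean ± SD, three independent experiments.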

MIA PaCa-2 [2] = test: Cytotoxicity against gemcitabine-resistant human MIAPaCa2 cells assessed as decrease in cell proliferation after 72 hrs by MTT assay; type: functional, cell-based; conditions: MIA PaCa-2, 72 h; how it was run: as §1
[3] = Cytotoxicity against HPDEC assessed as decrease in cell proliferation after 72 hrs by MTT assay; type: cell-based; conditions: Homo sapiens; how it was run: as §1
MIA PaCa-2 [4] = test: Antitumor activity against human MIAPaCa2 cells xenografted in NOD/SCID mouse assessed as tumor volume at 15 mg/kg administered once a week for 48 days (reference value: 1503 +/- 189 mm'3); type: functional
How it was run: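 MIA PaCa-2 cells (2.0 × 10^6 in RPMI1640) were injected subcutaneously into the dorsal flank of 6-week NOD/SCID mice. Mice were randomized at 75 mm3 mean tumor size (vehicle n=4, treated n=3) and dosed at 15 mg/kg once weekly for 48 days. Tumors were measured by caliper twice weekly, with V = d2 × D/2. Values are mean ± SEM, and p values are from an unpaired t test.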

MIA PaCa-2 [5] = test: Antitumor activity against human MIAPaCa2 cells xenografted in NOD/SCID mouse at 15 mg/kg administered twice a week for 15 days; type: functional, organism-based
How it was run: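 MIA PaCa-2 subcutaneous xenografts in NOD/SCID mice, randomized at 75 mm3. Test agent was given at 5 mg/kg five times a week. Gemcitabine was given at 15 mg/kg either once weekly for 48 days or twice weekly for 15 days. Groups were n=3–4. Tumor volume was measured by caliper, given as mean ± SEM, and compared by unpaired t test.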

Mus musculus [6] = test: Toxicity in NOD/SCID mouse xenografted with human MIAPaCa2 cells assessed as body weight loss at 15 mg/kg administered once a week for 48 days; type: organism-based; conditions: in vivo, 1152 h
How it was run: (§2)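 MIA PaCa-2 xenografted NOD/SCID mice randomized at 75 mm3 into vehicle (n=4), once-weekly (n=3) or twice-weekly (n=4) groups; 15 mg/kg given once a week for 48 days or twice a week for 15 days. Body weight followed; mean ± SEM.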

Mus musculus [7] = test: Toxicity in NOD/SCID mouse xenografted with human MIAPaCa2 cells assessed as body weight loss at 15 mg/kg administered twice a week for 15 days; type: organism-based; conditions: in vivo, 360 h; how it was run: as §2

Nc1ccn([C@@H]2O[C@H](CO)[C@@H](O)C2(F)F)c(=O)n1 [GEMCITABINE]
IC50 (MIA PaCa-2 [1]): 110 nM | IC50 (MIA PaCa-2 [2]): 3300 nM | IC50 [3]: 140 nM | Activity (MIA PaCa-2 [4]): 387 mm3 | Activity (MIA PaCa-2 [5]): Active | Activity (Mus musculus [6]): Non-Toxic | Activity (Mus musculus [7]): Non-Toxic
